Compound activity: PubChem BioAssay, several laboratories
Shown are actives, neighbours in structure and some others; about 3.7% of the full set was active somewhere.
EP2 mod = EP2 receptor (human) modulation. AID 940. 260,000 tested, 0.83% active. induction, % at 25 µM. EP2-expressing cells, cAMP HTRF FRET, PGE2 co-stimulation;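 active = compounds whose cAMP rise, as percent of the full-agonist control response, exceeds 60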;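 note: rat C6 glioma line stably carrying human EP2 under a CMV promoter; the protocol text gives 20 µM as final concentration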
Target sequence (P43116 whole entry, looked up): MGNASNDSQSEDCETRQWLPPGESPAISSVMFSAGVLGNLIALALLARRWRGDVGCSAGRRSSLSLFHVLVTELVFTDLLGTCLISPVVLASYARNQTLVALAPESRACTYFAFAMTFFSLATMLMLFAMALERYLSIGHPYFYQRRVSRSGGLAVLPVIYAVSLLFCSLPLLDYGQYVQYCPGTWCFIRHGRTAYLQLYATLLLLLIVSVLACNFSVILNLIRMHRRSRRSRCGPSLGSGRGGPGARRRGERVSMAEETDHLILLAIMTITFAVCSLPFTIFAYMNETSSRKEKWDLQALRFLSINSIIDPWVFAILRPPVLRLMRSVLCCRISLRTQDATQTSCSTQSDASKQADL
GPR7 antagonist = blocks human GPR7 receptor signaling; 290,000 tested, 1.1% active; inhibition, % at 4.4 µM; P48145; GPR7-expressing cells, fluorescence antagonist assay; in the data active = inhibition above about 16%, passing the limit was not always enough;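 note: cells stimulated with the agonist NPW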
Target sequence (P48145 whole entry, looked up): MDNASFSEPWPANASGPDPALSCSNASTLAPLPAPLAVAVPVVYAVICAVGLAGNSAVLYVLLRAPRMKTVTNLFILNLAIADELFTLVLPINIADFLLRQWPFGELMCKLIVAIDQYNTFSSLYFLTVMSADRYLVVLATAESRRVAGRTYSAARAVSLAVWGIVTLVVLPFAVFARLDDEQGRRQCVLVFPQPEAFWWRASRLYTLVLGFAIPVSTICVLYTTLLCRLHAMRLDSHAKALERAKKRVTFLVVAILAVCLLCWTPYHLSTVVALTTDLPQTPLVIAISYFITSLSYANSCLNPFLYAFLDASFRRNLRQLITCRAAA
OX1R antag-1 = blocks the human orexin 1 receptor; inhibition, % at 6.6 µM; O43613; OX1R-expressing cells, FRET antagonist read-out; 330,000 tested, 1.8% active; in the data active = inhibition mostly above about 38%, no sharp cut-off; inactive = mostly below about 40%
CHO parental Ca = counter-screen for OX1R antagonists: effect in parental CHO cells | parental CHO-K1, ATP-induced calcium, Fluo-8 fluorescence | 330,000 tested, 0.63% active | inhibition, % at 5.6 µM;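 active = inhibition above that plate's mean sample inhibition plus 3 SD, cut at about 26% in these data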
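Test system: untransfected parental CHO cell line; also added: ATP stimulus; dosing: 5.6 µM, single dose; signal: calcium-sensitive Fluo-8 fluorescence; measure: percent inhibition of ATP-evoked calcium rise, normalized to controls; benchmarks: low control ATP plus DMSO, high control DMSO only; replication: one well per compound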
EP2 antag = inhibitors of human EP2 prostaglandin E2 receptor | C6 glioma cells expressing human EP2, cAMP TR-FRET; cells stimulated with saturating PGE2 | 260,000 tested, 0.52% active | AID 1422 | inhibition, % at 25 µM | P43116;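 active = percent inhibition above 40 after rounding to a whole number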;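 note: rat C6 glioma host cells with rolipram phosphodiesterase inhibitor present; the protocol text gives 20 µM as final concentration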
OX1R antag-2 = blocks the human orexin 1 receptor; 330,000 tested, 0.43% active; AID 434989; O43613; CHO/OX1R cells, Fluo-8 calcium fluorescence, orexin A; inhibition, % at 5 µM;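 active = inhibition above its plate's threshold, mean inhibition of all tested compounds on the plate plus 3 SD, cut at about 37% in these data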
GPR7 antag cf = confirmation of human GPR7 antagonists; shares compounds with GPR7 antagonist; GPR7-expressing cells, calcium fluorescence antagonist mode; inhibition, % at 4.4 µM; 2,400 tested, 52% active; in the data active = inhibition above about 24%;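 note: stimulated with the GPR7 agonist NPW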
MCHR1 antagonist = MCHR1 (human) antagonism in GPR7 counter-screen; shares compounds with GPR7 antagonist; MCHR1-expressing cells, fluorescence antagonist assay; inhibition, % at 4.4 µM; 2,400 tested, 62% active; AID 2148; in the data active = inhibition above about 22%
Each line names hits and unclear results; the compound was inactive in the other large screens (follow-up assays come after a bar, where shown).

COc1ccc(OC)c(N(CC(=O)N2CCC(C)CC2)S(=O)(=O)c2ccccc2)c1	GPR7 antagonist 25.7 | GPR7 antag cf inactive | MCHR1 antagonist inactive
CCc1cc(=O)[nH]c(SCC(=O)N2CCOCC2)n1	none (no result: EP2 mod, GPR7 antagonist, EP2 antag)
COc1ccccc1CNCC(c1ccccc1)c1ccccc1	GPR7 antagonist 42 (no result: EP2 mod, EP2 antag) | GPR7 antag cf 46 | MCHR1 antagonist 34
CC(Oc1ccc(Cl)cc1)C(=O)Nc1ccc(S(=O)(=O)N2CCOCC2)cc1 (stereo unspecified)	GPR7 antagonist 56 (no result: EP2 mod, EP2 antag) | GPR7 antag cf 53 | MCHR1 antagonist 61
CCN(c1ccccc1)S(=O)(=O)c1ccc(Cl)c(NC(=O)COC(=O)c2ccc(O)cc2)c1	none
CCOC(=O)N1CCC(n2c(SCC(=O)NCCc3ccc(S(N)(=O)=O)cc3)nc3ccccc3c2=O)CC1	GPR7 antagonist 43 | GPR7 antag cf inactive | MCHR1 antagonist inactive
COCCn1c(C)cc(C(=O)COC(=O)c2ccc([N+](=O)[O-])o2)c1C	none
COc1ccc(C(=O)c2sc(Nc3cccc(OC)c3)c(C(=O)Nc3cccc(C)c3C)c2N)cc1	GPR7 antagonist 79, CHO parental Ca 60 | GPR7 antag cf inactive | MCHR1 antagonist 77
Cc1cccc(NC(=O)CCN2CCN(C/C=C/c3ccccc3)CC2)c1	none
Cc1ccc(S(=O)(=O)N(Cc2ccc(F)cc2)Cc2ccco2)cc1	GPR7 antagonist 32.1 | GPR7 antag cf 30.3 | MCHR1 antagonist 58.0
Cc1cc(C)n2cc(CSc3nc4cc(Cl)ccc4o3)nc2n1	none
O=C(CCc1nc2ccccc2s1)Nc1ccccc1	none
CN(C)CCCN(C(=O)/C=C/c1cccs1)c1nc2ccc(F)cc2s1	GPR7 antagonist 29 | GPR7 antag cf 45 | MCHR1 antagonist 28
C=CCN=C1S/C(=C/c2ccc([N+](=O)[O-])cc2)C(=O)N1CC=C	none
Cc1nccn1C[C@@H]1CCc2c(c3ccccc3n2C)C1=O	none (no result: EP2 mod, EP2 antag)
COc1ccccc1CNCC(O)Cn1c2ccccc2c2ccccc21 (stereo unspecified)	GPR7 antagonist 37 | GPR7 antag cf 68 | MCHR1 antagonist 73
CCc1ccc(C(=O)NCC2COc3ccccc3O2)o1 (stereo unspecified)	none
CN1C(=O)C(O)(CC(=O)/C=C/C=C/c2ccccc2)c2ccccc21 (stereo unspecified)	GPR7 antagonist 23 | GPR7 antag cf inactive | MCHR1 antagonist inactive
CCCSc1ccc2nc(NC(=O)OC)[nH]c2c1	GPR7 antagonist 29 | GPR7 antag cf 40 | MCHR1 antagonist 28
COc1ccc(/C=N/Nc2ccc([N+](=O)[O-])cc2)cc1O	GPR7 antagonist 30 (no result: EP2 mod, EP2 antag) | GPR7 antag cf 37 | MCHR1 antagonist 41
COCCNc1nc2c(c(=O)n(Cc3cccc(Cl)c3)c(=O)n2C)n1C	none (no result: EP2 mod, EP2 antag)
CC1CNCCN1S(=O)(=O)c1cccc2cnccc12 (stereo unspecified)	none
Cc1cc(NC(=O)CSc2nc(C3CC3)nc3sc4c(c23)CCC(C)C4)no1 (stereo unspecified)	none (no result: EP2 mod)
O=C(COc1ccc([N+](=O)[O-])cc1)NCCC1=CCCCC1	GPR7 antagonist 29 | GPR7 antag cf 31 | MCHR1 antagonist inactive
Oc1ccccc1-c1cc(C(F)(F)F)nc(-c2ccccc2)n1	none
N/C(=N\OC(=O)COc1ccc(Cl)cc1Br)c1cccnc1	GPR7 antagonist 24 | GPR7 antag cf inactive | MCHR1 antagonist inactive
Fc1cc(Br)ccc1NC(=S)NCCc1ccccc1	GPR7 antagonist 38.5 | GPR7 antag cf inactive | MCHR1 antagonist 35.3
CCC[C@@H]1CCCC/C=C\CCCC(=O)OCCN1C(=O)OC(C)(C)C	none (no result: EP2 mod, GPR7 antagonist, EP2 antag)
N=c1n(CCN2CCCCC2)c2ccccc2n1CC(O)COc1ccccc1 (stereo unspecified)	GPR7 antagonist 40 | GPR7 antag cf 40 | MCHR1 antagonist 23
O=C(O)c1cccc(NC(=O)c2cn(-c3ccccc3)nc2-c2ccncc2)c1	none
CC1CN(c2oc(COc3ccc(Cl)cc3Cl)nc2C#N)CC(C)O1 (stereo unspecified)	GPR7 antagonist 40 | GPR7 antag cf 24 | MCHR1 antagonist 28
CN(C)CCN(C(=O)c1ccc2ccccc2c1)c1nc2ccc(Br)cc2s1	none (no result: EP2 mod, EP2 antag)
O=C(c1cccc(C(F)(F)F)c1)C1CCCN(Cc2cccn2-c2ncccn2)C1 (stereo unspecified)	GPR7 antagonist 21.3 | GPR7 antag cf 33.5 | MCHR1 antagonist 35.3
Cc1nnc(N2C(=O)c3cccc4c([N+](=O)[O-])ccc(c34)C2=O)s1	GPR7 antagonist 28, OX1R antag-1 42 (no result: EP2 mod, EP2 antag) | GPR7 antag cf 33 | MCHR1 antagonist 51
CCCCNc1c2c3c(cccc3n(C)c1=O)C(=O)c1ccccc1-2	GPR7 antagonist 21, CHO parental Ca 77, OX1R antag-2 91 | GPR7 antag cf 65 | MCHR1 antagonist 81
COc1ccccc1CN1CCC(CNS(=O)(=O)c2cc(-c3cc(C)no3)ccc2OC)CC1	none (no result: EP2 mod, EP2 antag)
Cc1nc(-c2ccc(S(=O)(=O)N3CCOCC3)cc2)cs1	GPR7 antagonist 27 (no result: EP2 mod, EP2 antag) | GPR7 antag cf inactive | MCHR1 antagonist inactive
CCOC(=O)c1c(NC(=O)C2COc3ccccc3O2)sc2c1CC(C)(C)NC2(C)C (stereo unspecified)	GPR7 antagonist 23 | GPR7 antag cf 32 | MCHR1 antagonist 38
CCc1ccc(C(=O)N/N=C/c2ccc(Cl)cc2Cl)nc1	none
CC(=O)Nc1ccc(NS(=O)(=O)c2ccccc2)c2ccccc12	none (no result: EP2 mod, EP2 antag)
COC(C[C@@H]1O[C@H]1C(=O)[C@@H](C)OCc1ccccc1)OC	none (no result: EP2 mod, GPR7 antagonist)
COc1ccc(S(=O)(=O)N(CC(=O)Nc2ccc(S(=O)(=O)N3CCOCC3)cc2)Cc2ccc(F)cc2)cc1	GPR7 antagonist 24 | GPR7 antag cf 28 | MCHR1 antagonist inactive
CC(=O)Nc1ccc(/C=N/N2C(C)CCCC2C)cc1 (stereo unspecified)	none
CCOC(=O)c1sc2nc3c(SCC(=O)O)cc(C(=O)c4ccccc4O)cn3c(=O)c2c1C	none
CC(CC(=O)N1CCN(c2ccccc2F)CC1)c1ccccc1 (stereo unspecified)	none
C=CCN1C(=O)CSc2ccc(C(=O)NCc3cccs3)cc21	GPR7 antagonist 28 | GPR7 antag cf inactive | MCHR1 antagonist inactive
